According to ChEMBL document CHEMBL5505965 (Eur J Med Chem, 2024):
pIC50: −log10 of the molar value. ≈ marks a conversion by molar mass, not a printed value.

System: not listed separately
Experiment: Inhibition of NDM1 (unknown origin)

pIC50	SMILES
< 3.30	C[C@@H](CS)C(=O)N1CCC[C@H]1C(=O)O
5.21	O=C(O)[C@@H]1CCCN1C(=O)[C@@H](CS)C(F)(F)F
4.22	O=C(O)[C@@H]1CCCN1C(=O)[C@H](CS)C(F)(F)F
4.66	O=C(CC(S)C(F)(F)F)Nc1ccccc1 (configuration not stated)
< 3.52	O=C(O)[C@H]1CCCN1C(=O)CC(S)C(F)(F)F (some centres not stated)
5.49	O=C(O)[C@H]1CCCCN1C(=O)C(CS)C(F)(F)F (some centres not stated)
4.43	O=C(O)[C@@H]1CCCN1C(=O)C(CS)C(F)(F)F (some centres not stated)
4.12	O=C(NCc1ccccc1)[C@@H](CS)C(F)(F)F
5.47	O=C(Nc1ccccc1)C(CS)C(F)(F)F (configuration not stated)
5.25	O=C(CC(S)C(F)(F)F)Nc1ccc(C(=O)O)cc1 (configuration not stated)
6.52	O=C(O)[C@H]1CCCN1C(=O)[C@@H](CS)C(F)(F)F
5.35	O=C(O)[C@H]1CCCN1C(=O)[C@H](CS)C(F)(F)F
5.66	O=C(O)C1CCN(C(=O)C(CS)C(F)(F)F)CC1 (configuration not stated)
4.19	O=C(O)c1ccc(CNC(=O)C(CS)C(F)(F)F)cc1 (configuration not stated)
< 3.52	O=C(O)[C@@H]1CCCN1C(=O)CC(S)C(F)(F)F (some centres not stated)
< 3.52	O=C(CC(S)C(F)(F)F)NCc1ccccc1 (configuration not stated)
< 3.52	O=C(CC(S)C(F)(F)F)NCc1ccc(C(=O)O)cc1 (configuration not stated)
< 3.52	O=C(O)C1CCN(C(=O)CC(S)C(F)(F)F)CC1 (configuration not stated)
5.00	O=C(NCc1ccccc1)[C@H](CS)C(F)(F)F
3.84	O=C(O)[C@H]1CCCCN1C(=O)CC(S)C(F)(F)F (some centres not stated)
4.19	C[C@@H](CS)C(=O)N1CCC[C@@H]1C(=O)O
4.70	O=C(NCc1ccccc1)C(CS)C(F)(F)F (racemic)

System: Escherichia coli
Experiment: Anti-bacterial activity against Escherichia coli E.cloni MP30-63 expressing blaNDM- gene assessed as decrease in bacterial growth
Type: functional
In short: (§1)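 Test compound held at a fixed 500 μM in E. coli producing the B1 metallo-β-lactamase (NDM-1, VIM-2 or IMP-26). Growth was checked with the compound alone and in combination with meropenem. Read-out was the meropenem MIC (mg/L) and its fold reduction.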

SMILES	MIC
C[C@@H](O)[C@H]1C(=O)N2C(C(=O)O)=C(S[C@@H]3CN[C@H](C(=O)N(C)C)C3)[C@H](C)[C@H]12 [MEROPENEM]	32 µg/mL (≈ 83.4 µM)

System: Escherichia coli
Experiment: Anti-bacterial activity against Escherichia coli E.cloni MP30-57 expressing blaVIM- gene assessed as decrease in bacterial growth
Type: functional
In short: as §1

SMILES	MIC
C[C@@H](O)[C@H]1C(=O)N2C(C(=O)O)=C(S[C@@H]3CN[C@H](C(=O)N(C)C)C3)[C@H](C)[C@H]12 [MEROPENEM]	0.5 µg/mL (≈ 1.3 µM)

System: Escherichia coli
Experiment: Anti-bacterial activity against Escherichia coli E.cloni MP30-58expressing blaIMP- gene assessed as decrease in bacterial growth
Type: functional
In short: as §1

SMILES	MIC
C[C@@H](O)[C@H]1C(=O)N2C(C(=O)O)=C(S[C@@H]3CN[C@H](C(=O)N(C)C)C3)[C@H](C)[C@H]12 [MEROPENEM]	2 µg/mL (≈ 5.22 µM)

System: Escherichia coli
Experiment: Synergistic anti-bacterial activity Escherichia coli E.cloni MP30-63 expressing blaNDM- gene assessed as decrease in meropenem MIC at 500 uM
Type: functional

MIC	SMILES
4 µg/mL	O=C(O)[C@@H]1CCCN1C(=O)[C@@H](CS)C(F)(F)F
0.5 µg/mL	O=C(O)[C@H]1CCCCN1C(=O)C(CS)C(F)(F)F (some centres not stated)
4 µg/mL	O=C(O)[C@H]1CCCN1C(=O)[C@@H](CS)C(F)(F)F
1 µg/mL	O=C(O)C1CCN(C(=O)C(CS)C(F)(F)F)CC1 (configuration not stated)

System: Escherichia coli
Experiment: Synergistic anti-bacterial activity Escherichia coli E.cloni MP30-57 expressing blaVIM- gene assessed as decrease in meropenem MIC at 500 uM
Type: functional

MIC	SMILES
0.06 µg/mL	O=C(O)[C@@H]1CCCN1C(=O)[C@@H](CS)C(F)(F)F
0.125 µg/mL	O=C(O)[C@H]1CCCCN1C(=O)C(CS)C(F)(F)F (some centres not stated)
0.25 µg/mL	O=C(O)[C@H]1CCCN1C(=O)[C@@H](CS)C(F)(F)F
0.125 µg/mL	O=C(O)C1CCN(C(=O)C(CS)C(F)(F)F)CC1 (configuration not stated)

System: Escherichia coli
Experiment: Synergistic anti-bacterial activity Escherichia coli E.cloni MP30-58 expressing blaIMP- gene assessed as decrease in meropenem MIC at 500 uM
Type: functional

MIC	SMILES
0.25 µg/mL	O=C(O)[C@@H]1CCCN1C(=O)[C@@H](CS)C(F)(F)F
0.5 µg/mL	O=C(O)[C@H]1CCCCN1C(=O)C(CS)C(F)(F)F (some centres not stated)
4 µg/mL	O=C(O)[C@H]1CCCN1C(=O)[C@@H](CS)C(F)(F)F
2 µg/mL	O=C(O)C1CCN(C(=O)C(CS)C(F)(F)F)CC1 (configuration not stated)

System: Escherichia coli
Experiment: Anti-bacterial activity against Escherichia coli E.cloni MP21-05 assessed as decrease in bacterial growth
Type: functional

SMILES	MIC
C[C@@H](O)[C@H]1C(=O)N2C(C(=O)O)=C(S[C@@H]3CN[C@H](C(=O)N(C)C)C3)[C@H](C)[C@H]12 [MEROPENEM]	0.03 µg/mL (≈ 0.0782 µM)

System: Escherichia coli
Experiment: Synergistic anti-bacterial activity Escherichia coli E.cloni MP30-63 expressing blaNDM- gene assessed as fold reduction in meropenem MIC at 500 uM
Type: functional

SMILES	fold change (FC)
O=C(O)[C@H]1CCCCN1C(=O)C(CS)C(F)(F)F (some centres not stated)	32
O=C(O)C1CCN(C(=O)C(CS)C(F)(F)F)CC1 (configuration not stated)	32

System: Escherichia coli
Experiment: Synergistic anti-bacterial activity Escherichia coli E.cloni MP30-57 expressing blaVIM- gene assessed as fold reduction in meropenem MIC at 500 uM
Type: functional

SMILES	fold change (FC)
O=C(O)[C@@H]1CCCN1C(=O)[C@@H](CS)C(F)(F)F	8

System: Escherichia coli
Experiment: Synergistic anti-bacterial activity Escherichia coli E.cloni MP30-58 expressing blaIMP- gene assessed as fold reduction in meropenem MIC at 500 uM
Type: functional

SMILES	fold change (FC)
O=C(O)[C@@H]1CCCN1C(=O)[C@@H](CS)C(F)(F)F	8
